In ChEMBL document CHEMBL1134569, “Synthesis and in vitro and in vivo antimalarial activity of new 4-anilinoquinolines” (J Med Chem, 2001):
pIC50: −log10 of the molar value.

Tests used:
[1] = Cytotoxicity upon MPMs (mouse peritoneal macrophages) at 6.3 uM conc.; Toxic
Outline: (§1)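 Mouse peritoneal macrophages harvested 48 h after potato-starch stimulation and seeded at 30000 cells/well. After 24 h, washed and exposed to 2-fold drug dilutions in RPMI + 5% FCS (final DMSO below 0.5%) at 37 °C, 5% CO₂, for 7 days. Toxicity scored microscopically as toxic or not versus untreated controls.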

Plasmodium falciparum [2] = assay: Inhibitory activity against chloroquine-resistant Plasmodium falciparum FcB1R; type: functional, organism-based; settings: Plasmodium falciparum
[3] = Cytotoxicity upon MPMs (mouse peritoneal macrophages) at 2 uM; outline: as §1
[4] = Cytotoxicity upon MRC-5 cells (diploid embryonic lung cell line) at 1.6 uM conc.; type: cell-based, MRC5; settings: human
Outline: (§2)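 MRC-5 human diploid embryonic lung cells seeded at 5000/well, washed after 24 h, then given 2-fold drug dilutions in RPMI + 5% FCS (final DMSO below 0.5%). Incubated at 37 °C, 5% CO₂, for 7 days. MTT read-out at 540 nm, scored as percent absorbance reduction versus untreated controls.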

[5] = Cytotoxicity upon MRC-5 cells (diploid embryonic lung cell line) at 6.3 uM; type: cell-based, MRC5; settings: human; outline: as §2
[6] = Cytotoxicity upon MPMs (mouse peritoneal macrophages) at 12.5 uM conc.; Toxic; outline: as §1
[7] = Cytotoxicity upon MRC-5 cells (diploid embryonic lung cell line) at 25 uM conc.; type: cell-based, MRC5; settings: human; outline: as §2
[8] = Cytotoxicity upon MPMs (mouse peritoneal macrophages) at 8 uM conc.;NT=No Toxicity; outline: as §1
[9] = Cytotoxicity upon MRC-5 cells (diploid embryonic lung cell line) at 32 uM; type: cell-based, MRC5; settings: human; outline: as §2
[10] = Cytotoxicity upon MRC-5 cells (diploid embryonic lung cell line) at 8 uM; type: cell-based, MRC5; settings: human; outline: as §2
[11] = Cytotoxicity upon MPMs (mouse peritoneal macrophages) at 32 uM; outline: as §1
[12] = Cytotoxicity upon MRC-5 cells (diploid embryonic lung cell line) at 1 uM; type: cell-based, MRC5; settings: human; outline: as §2
Mus musculus [13] = assay: Antimalarial activity on Plasmodium berghei in mice (Mus musculus) dosed at 40 mg/kg at day 4; type: functional
Outline: (§3)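 Female Swiss CD-1 mice (4 weeks, 20-25 g), three per group, infected ip with about 10⁷ P. berghei ANKA 65 parasitized erythrocytes from an infected donor. Dosed orally at 40 mg/kg in 100% DMSO at infection, then ip for the following 4 days. Parasitaemia reduction and mean survival time compared with three DMSO-dosed infected controls.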

[14] = Cytotoxicity upon MPMs (mouse peritoneal macrophages) at 12.5 uM conc.;NT=No Toxicity; outline: as §1
Plasmodium falciparum [15] = assay: Inhibitory activity against chloroquine-sensitive Plasmodium falciparum THAI
[16] = Cytotoxicity upon MPMs (mouse peritoneal macrophages) at 6.3 uM; outline: as §1
Plasmodium falciparum [17] = assay: Inhibitory activity against chloroquine-resistant Plasmodium falciparum K1; type: functional, organism-based
Mus musculus [18] = assay: Change in the mean survival time of the treated mice infected with Plasmodium berghei, dosed at 40 mg/kg; type: functional
Outline: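 P. berghei ANKA 65 in 4-week-old female Swiss CD-1 mice (20-25 g), infected ip with about 10⁷ parasitized erythrocytes; 40 mg/kg given orally at infection (formulated in 100% DMSO), then ip over the following 4 days; three mice per group; mean survival time of treated mice compared with three infected DMSO-dosed controls.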

[19] = Cytotoxicity upon MRC-5 cells (diploid embryonic lung cell line) at 12.5 uM; type: cell-based, MRC5; settings: human; outline: as §2
Mus musculus [20] = assay: Antimalarial activity on Plasmodium berghei in mice (Mus musculus) dosed at 40 mg/kg at day 7; type: functional; outline: as §3
[21] = Cytotoxicity upon MRC-5 cells (diploid embryonic lung cell line) at 3.1 uM; type: cell-based, MRC5; settings: human; outline: as §2
[22] = Cytotoxicity upon MPMs (mouse peritoneal macrophages) at 3.1 uM conc.;NT=No Toxicity; outline: as §1
[23] = Cytotoxicity upon MPMs (mouse peritoneal macrophages) at 2 uM conc.; Toxic; outline: as §1
[24] = Cytotoxicity upon MPMs (mouse peritoneal macrophages) at 8 uM; outline: as §1

SMILES	pIC50 (Plasmodium falciparum [2])	NT [3]	cytotoxicity at 1.6 µM [4]	cytotoxicity at 6.3 µM [5]	cytotoxicity at 25 µM [7]	cytotoxicity at 32 µM [9]	cytotoxicity at 8 µM [10]	Cytotoxicity [11]	cytotoxicity at 1 µM [12]	pIC50 (Plasmodium falciparum [15])	NT [16]	pIC50 (Plasmodium falciparum [17])	Excess MST (Mus musculus [18])	Cytotoxicity [23]	Cytotoxicity [24]	other results
O=C(CN1CCCCC1)Nc1cc(COC(=O)c2ccnc3ccccc23)cc(Nc2ccnc3cc(Cl)ccc23)c1	7.59	Cytotoxicity upon MPMs at 2 uM	62%	100%	100%	–	–	–	–	–	–	–	–	–	–	Cytotoxicity [1]: Toxic; Cytotoxicity [6]: Toxic
N#Cc1ccc(CN2CCN(Cc3cc(NC(=O)CN4CCCCC4)cc(Nc4ccnc5cc(Cl)ccc45)c3)CC2)cc1	7.88	Cytotoxicity upon MPMs at 2 uM	–	–	–	100%	100%	Cytotoxicity upon MPMs at 32 uM	0%	–	–	–	–	–	–	NT [8]: Cytotoxicity upon MPMs at 2 uM
O=C(CN1CCCCC1)Nc1cc(COC(=O)CCCCN2CCCCC2)cc(Nc2ccnc3cc(Cl)ccc23)c1	7.81	Cytotoxicity upon MPMs at 2 uM	0%	90%	92%	–	–	–	–	7.76	Cytotoxicity upon MPMs at 2 uM	7.72	0%	–	–	Reduction in parasitemia (Mus musculus [13]): 99.99%; NT [14]: Cytotoxicity upon MPMs at 2 uM
O=C(CN1CCCCC1)Nc1cc(CO)cc(Nc2ccnc3cc(Cl)ccc23)c1	7.35	–	0%	0%	98%	99%	0%	–	0%	7.05	Cytotoxicity upon MPMs at 6.3 uM	6.82	110%	–	–	cytotoxicity at 12.5 µM [19]: 0%; Reduction in parasitemia (Mus musculus [20]): 60%; cytotoxicity at 3.1 µM [21]: 0%; Cytotoxicity [6]: Toxic; NT [22]: Cytotoxicity upon MPMs at 6.3 uM
O=C(CN1CCCCC1)Nc1cc(COC(=O)CCCCN2CCOCC2)cc(Nc2ccnc3cc(Cl)ccc23)c1	7.85	Cytotoxicity upon MPMs at 2 uM	0%	0%	0%	–	–	–	–	7.82	Cytotoxicity upon MPMs at 2 uM	7.65	100%	–	–	Reduction in parasitemia (Mus musculus [13]): 97.9%; NT [14]: Cytotoxicity upon MPMs at 2 uM
CCN(CC)c1ccc(CN2CCN(Cc3cc(NC(=O)CN4CCCCC4)cc(Nc4ccnc5cc(Cl)ccc45)c3)CC2)cc1	7.92	–	–	–	–	100%	100%	Cytotoxicity upon MPMs at 32 uM	100%	–	–	–	–	Toxic	Cytotoxicity upon MPMs at 32 uM	–
CN(C)CCCNCc1cc(NC(=O)CN2CCCCC2)cc(Nc2ccnc3cc(Cl)ccc23)c1	6.87	Cytotoxicity upon MPMs at 2 uM	–	–	–	78%	0%	Cytotoxicity upon MPMs at 32 uM	0%	–	–	–	–	–	–	NT [8]: Cytotoxicity upon MPMs at 2 uM
CCN(CC)Cc1cc(NC(=O)CN2CCCCC2)cc(Nc2ccnc3cc(Cl)ccc23)c1	8.09	–	–	–	–	100%	100%	Cytotoxicity upon MPMs at 32 uM	0%	–	–	–	–	Toxic	Cytotoxicity upon MPMs at 32 uM	–
O=C(CN1CCCCC1)Nc1cc(CN2CCCCC2)cc(Nc2ccnc3cc(Cl)ccc23)c1	7.99	–	–	–	–	100%	100%	Cytotoxicity upon MPMs at 32 uM	43%	8.17	–	8.09	–	Toxic	Cytotoxicity upon MPMs at 32 uM	–
